Results reported in PMC7255057 (Journal of medicinal chemistry, 2019).

What was measured:
[1] = molecular target: T1, human serum albumin (HSA) (Homo sapiens, UniProt P02768); assay: ANS fluorescence binding and competition on HSA; conditions: for displacement of ANS from HSA: 2.5 μM HSA with 5 or 100 μM ANS
Outline: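 Fluorescence competition with 2.5 μM HSA and 5 or 100 μM ANS. The test compound was titrated over a concentration range. Excitation was 360 nm, with emission read at 460 and 480 nm to detect blue shifts. Signals were normalised between ANS alone (minimum) and HSA:ANS (maximum). ANS stoichiometry and affinity on HSA were set beforehand by a Sudlow-type titration.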

EPAC1CBD [2] = molecular target: T2, EPAC1CBD (Homo sapiens, UniProt O95398); assay: Nonspecific interaction with EPAC1CBD by global NH-HSQC intensity losses; format: binding; conditions: for type of aggregation-based inhibitor: NMR intensity losses and DLS
T2 sequence (O95398 149-318 isoform O95398-3): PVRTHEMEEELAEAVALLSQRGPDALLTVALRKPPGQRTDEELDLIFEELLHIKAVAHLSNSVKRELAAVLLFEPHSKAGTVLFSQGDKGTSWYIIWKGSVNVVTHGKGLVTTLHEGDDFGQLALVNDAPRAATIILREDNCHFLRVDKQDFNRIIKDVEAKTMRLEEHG

[3] = SPR on nonfunctionalized gold nanoparticle sensor; format: physicochemical; conditions: for SPR signal relative to DMSO control: 50 μM and 250 μM, 1.25% DMSO
[4] = Dynamic light scattering of aggregates/micelles; format: physicochemical; conditions: for aggregate size range (DLS intensity profile): 500 μM, 2.5% DMSO; for aggregates detectable by DLS in presence of HSA: with HSA
[5] = molecular target: human serum albumin (HSA) Sudlow sites (Homo sapiens, UniProt P02768); assay: Fluorescence competition with dansylated amino acids; format: binding
Outline: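 Dansylated arginine (Sudlow site 1, 1:1) or dansylated phenylalanine (sites 1 and 2) fluorescence with recombinant fatty-acid-free HSA on a plate reader. Excitation was 370 for both probes, with emission at 460 (DanR) or 480 nm (DanF). Probe affinity and stoichiometry came from direct titration. Competitions used 2.5 μM HSA with 100 μM probe and were least-squares fitted assuming no extra sites.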

[6] = Transmission electron microscopy of aggregates; format: physicochemical; conditions: 200 μM
Outline: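 Aggregate samples were applied to 400-mesh copper grids freshly coated with continuous amorphous carbon and glow-discharged at 5 mA for 15 s beforehand. Grids were imaged by transmission electron microscopy on a side-mounted cooled 4-megapixel CCD camera.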

[7] = molecular target: T1, human serum albumin (HSA); assay: 13C-oleic acid displacement assay on HSA; format: binding; conditions: 250 μM HSA, 1.5 mM OA
Outline: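 Recombinant globulin- and fatty-acid-free HSA at 250 μM in 20 mM NaPO4 pH 7.6, 50 mM NaCl in 99.9% D2O, held 37 °C 30 min. 13C-oleic acid (100 mM stock in DMSO-d6, warmed 50 °C 10 min) added to 1.5 mM final, then 37 °C 2 h. {13C–1H}-HSQC recorded with and without test compound at 298 K; site peaks A–H losing intensity mark displacement.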

EPAC1CBD [8] = molecular target: T2, EPAC1CBD; assay: DLS volume profile of EPAC1CBD in presence of ESIs; format: binding
[9] = molecular target: T3, EPAC1CBD (cAMP-binding domain of hEPAC1, residues 149–318) (Homo sapiens, UniProt O95398); assay: NH-HSQC chemical shift titration of EPAC1CBD
T3 sequence (O95398 149-318 isoform O95398-3): T2 sequence (O95398 149-318 isoform O95398-3)
Outline: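 100 μM human EPAC1 CBD (residues 149–318) in Tris NMR buffer was titrated with test compound, with or without HSA, and read by 1H-15N HSQC. DMSO was 0.5% per 100 μM compound. Compounded chemical-shift changes from 35 residues were least-squares fitted at 1:1, with ΔCCSmax free or fixed, to give Kd or apparent Kd. Peak intensities were normalised to the compound-free sample and averaged (I/I0).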

T1 sequence (P02768 25-609): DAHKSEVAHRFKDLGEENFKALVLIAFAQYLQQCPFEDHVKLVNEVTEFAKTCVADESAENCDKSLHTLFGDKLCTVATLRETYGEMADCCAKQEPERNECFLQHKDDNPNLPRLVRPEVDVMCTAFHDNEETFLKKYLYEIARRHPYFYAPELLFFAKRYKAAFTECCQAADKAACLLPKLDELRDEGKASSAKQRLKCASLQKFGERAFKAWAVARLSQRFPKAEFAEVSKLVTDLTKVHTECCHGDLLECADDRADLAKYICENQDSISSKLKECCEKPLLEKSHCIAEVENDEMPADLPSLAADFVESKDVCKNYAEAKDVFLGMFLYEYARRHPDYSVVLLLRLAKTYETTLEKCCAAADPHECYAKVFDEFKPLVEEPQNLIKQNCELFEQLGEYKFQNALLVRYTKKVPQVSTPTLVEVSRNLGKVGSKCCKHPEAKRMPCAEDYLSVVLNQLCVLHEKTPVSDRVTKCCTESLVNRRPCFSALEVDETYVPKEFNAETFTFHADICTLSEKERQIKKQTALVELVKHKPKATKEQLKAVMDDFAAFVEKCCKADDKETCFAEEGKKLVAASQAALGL
Sequence of human serum albumin (HSA) Sudlow sites (P02768 25-609): as above

Row | Compound | EPAC1CBD NH-HSQC signal/intensity loss (EPAC1CBD [2]) | type of aggregation-based inhibitor (EPAC1CBD [2]) | SPR signal relative to DMSO control [3] | aggregate size range (DLS intensity profile) [4] | aggregates detectable by DLS in presence of HSA [4] | displacement of ANS from HSA [1] | aggregate morphology (TEM) [6] | displacement of 13C-oleic acid from HSA [7] | other results
1 | O=S(=O)(O)c1cccc2cccc(Nc3ccccc3)c12 [ANS, 8-anilinonaphthalene-1-sulfonic acid] |  |  |  |  |  |  |  |  | ANS binding stoichiometry and affinity for HSA ([1]; Scatchard plot): binds up to four sites on HSA with low micromolar affinity
2 | C[C@@H]1CCc2c(cc(Br)c(F)c2Br)N1C=O [CE3F4R] | no more than that caused by DMSO | Type A | no significant change in SPR signal | 90–600 nm | no detectable aggregates in the presence of HSA | unable to displace ANS | more amorphous morphology | displace OA at multiple sites | coaggregate size with TX (DLS) ([4]; TX:CE3F4R 1:2 (0.0075% TX, 200 μM CE3F4R)): around 70 nm; displacement of dansylated amino acids from HSA ([5]; concentrations below CAC): ineffective at displacing either of the dansylated amino acids from HSA; change of EPAC1CBD DLS volume profile (EPAC1CBD [8]; below or above CAC): does not result in any major change in the volume profile of EPAC1CBD; increase of apparent Kd for EPAC1CBD binding caused by HSA ([9]; CE3F4R titration with vs without HSA): 5–10 fold; concentration at which dissociation from EPAC1CBD starts ([9]; presence of HSA): ≥ 750 µM
3 | CN(C)c1cccc2c(S(=O)(=O)N[C@@H](CCCN=C(N)N)C(=O)O)cccc12 [DanR, dansyl-arginine] |  |  |  |  |  |  |  |  | Kd ([5]; read-out: Kd for HSA Sudlow's Site I, fluorescence titration): ~25 µM
4 | CC(C)(C)c1cc(C(=O)/C(C#N)=N/Nc2cccc(Cl)c2)no1 [ESI-09] | substantial signal losses for EPAC1CBD peaks | type B | significant difference for ESI-09 when injected at a concentration that is above its CAC | 90–600 nm | no detectable aggregates in the presence of HSA | can fully displace even large excesses of ANS at low micromolar concentrations | spherical micellar morphology | displace OA at multiple sites | ESI-09 concentration giving similar signal loss in presence of HSA (EPAC1CBD [2]; compared with 100 μM ESI-09 without HSA): around 400 μM; increase of EPAC1CBD HSQC intensities in presence of HSA (EPAC1CBD [2]; most ESI-09 concentrations): 30–40%; SPR signal with HSA relative to HSA and DMSO control ([3]; 250 μM ESI-09 with 25 μM HSA): no significant SPR signal increase; SPR signal with HSA relative to HSA and DMSO reference ([3]; 500 μM ESI-09 with 25 μM HSA): SPR signal significantly increases; increase of EPAC1CBD size profile (DLS) (EPAC1CBD [8]; ESI concentration above CAC): up to 5 nm; EPAC1CBD chemical shift changes with HSA relative to those without HSA ([9]; 100 μM ESI-09): < 20%; reduction of average chemical shift changes with HSA vs without HSA ([9]; ESI-09 concentration yielding similar intensity losses): ~ 30%
5 | Triton X-100 [TX] | no significant chemical shift changes or intensity losses |  |  |  |  |  |  |  | average aggregate/micelle diameter (DLS) ([4]; compound in isolation): about 10 nm
